Each block holds one molecule with its values, some of them ahead of it.
What was measured:
stathmin (STMN1) = stathmin (STMN1) (Homo sapiens, UniProt P16949); test: TMT18plex lysine ligandability profiling, STMN1; assay type: binding; settings: 100 μM, 8 h, breast cancer cells
Summary of the method: (§1)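 Live MDA-MB-231 or MDA-MB-436 breast cancer cells were exposed to the test compound (100 µM, 8 h) or DMSO vehicle. Lysates (soluble and insoluble fractions) were chased with a desthiobiotin-tagged lysine-specific STP ester probe, trypsin-digested, streptavidin-enriched and quantified by TMTpro-18plex. Lysines had to be quantified in all biological triplicates and TMT channels. A lysine counted as liganded at ≥60% loss of probe enrichment relative to DMSO.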

prohibitin-2 (PHB2) = prohibitin-2 (PHB2) (Homo sapiens, UniProt Q99623); test: TMT18plex lysine ligandability profiling, PHB2; assay type: binding; settings: 100 μM, 8 h, breast cancer cells
Chain of prohibitin-2 (PHB2) (Q99623 whole entry): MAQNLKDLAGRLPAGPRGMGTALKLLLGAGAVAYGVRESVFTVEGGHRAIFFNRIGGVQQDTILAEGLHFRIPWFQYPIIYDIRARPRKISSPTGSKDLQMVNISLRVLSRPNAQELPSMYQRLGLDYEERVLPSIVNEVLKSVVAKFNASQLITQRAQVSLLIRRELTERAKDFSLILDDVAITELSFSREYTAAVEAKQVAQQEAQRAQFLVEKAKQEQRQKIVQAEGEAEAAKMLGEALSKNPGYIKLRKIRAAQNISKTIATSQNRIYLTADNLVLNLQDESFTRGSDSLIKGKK
Summary of the method: as §1

[1] = target: mitochondrial citrate synthase (CS) (Homo sapiens, UniProt O75390); test: TMT18plex lysine ligandability profiling, CS; assay type: binding; settings: MDA-MB-231 cells
Chain of mitochondrial citrate synthase (CS) (O75390 28-466): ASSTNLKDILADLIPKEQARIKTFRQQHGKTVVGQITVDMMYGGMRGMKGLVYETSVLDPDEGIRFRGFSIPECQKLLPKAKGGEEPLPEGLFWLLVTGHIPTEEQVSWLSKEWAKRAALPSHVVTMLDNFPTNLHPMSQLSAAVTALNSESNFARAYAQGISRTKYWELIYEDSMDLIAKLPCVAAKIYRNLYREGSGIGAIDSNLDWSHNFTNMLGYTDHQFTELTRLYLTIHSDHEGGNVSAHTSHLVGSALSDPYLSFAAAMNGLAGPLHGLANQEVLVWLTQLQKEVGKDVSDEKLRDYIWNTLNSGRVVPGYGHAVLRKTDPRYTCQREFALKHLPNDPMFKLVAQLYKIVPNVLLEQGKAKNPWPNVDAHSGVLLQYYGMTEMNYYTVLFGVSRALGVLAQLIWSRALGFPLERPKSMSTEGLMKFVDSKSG
Summary of the method: as §1

MDA-MB-231 cells [2] = test: in-gel fluorescence profiling of clickable probes; assay type: cell-based, human; settings: in MDA-MB-231 cells
annexin A4 (ANXA4) = annexin A4 (ANXA4) (Homo sapiens, UniProt P09525); test: TMT18plex lysine ligandability profiling, ANXA4; assay type: binding; settings: liganded = ≥60% reduction in probe enrichment; single meroterpenoid
Chain of annexin A4 (ANXA4) (P09525 whole entry): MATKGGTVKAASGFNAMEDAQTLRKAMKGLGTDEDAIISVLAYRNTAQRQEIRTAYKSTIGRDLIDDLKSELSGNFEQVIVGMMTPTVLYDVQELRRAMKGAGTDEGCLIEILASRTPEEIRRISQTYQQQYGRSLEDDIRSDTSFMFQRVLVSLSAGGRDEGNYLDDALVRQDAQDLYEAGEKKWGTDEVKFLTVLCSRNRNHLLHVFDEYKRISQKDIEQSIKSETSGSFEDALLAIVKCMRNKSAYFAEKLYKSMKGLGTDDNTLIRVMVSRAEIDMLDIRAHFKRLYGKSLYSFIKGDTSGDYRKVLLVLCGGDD
Summary of the method: as §1

[3] = assay type: physicochemical; settings: excess of butylamine; for fold increased half-life / diminished rate compared to salicylaldehyde: vs salicylaldehyde
ionization constants = assay type: physicochemical
transthyretin (TTR) = transthyretin (TTR) (Homo sapiens, UniProt P02766); test: TMT18plex lysine ligandability profiling, TTR; assay type: binding; settings: liganded = ≥60% reduction in probe enrichment; single meroterpenoid
Summary of the method: as §1

MDA-MB-231 cells [4] = test: untargeted lipidomics profiling of treated cells; assay type: cell-based, human; settings: 100 μM, 8 h
ABHD12 [5] = target: T1, ABHD12 (Homo sapiens, UniProt Q8N2K0); test: TMT18plex lysine ligandability profiling, ABHD12; assay type: binding; settings: both MDA-MB-231 and MDA-MB-436 cell lines
T1 sequence (Q8N2K0 1-398): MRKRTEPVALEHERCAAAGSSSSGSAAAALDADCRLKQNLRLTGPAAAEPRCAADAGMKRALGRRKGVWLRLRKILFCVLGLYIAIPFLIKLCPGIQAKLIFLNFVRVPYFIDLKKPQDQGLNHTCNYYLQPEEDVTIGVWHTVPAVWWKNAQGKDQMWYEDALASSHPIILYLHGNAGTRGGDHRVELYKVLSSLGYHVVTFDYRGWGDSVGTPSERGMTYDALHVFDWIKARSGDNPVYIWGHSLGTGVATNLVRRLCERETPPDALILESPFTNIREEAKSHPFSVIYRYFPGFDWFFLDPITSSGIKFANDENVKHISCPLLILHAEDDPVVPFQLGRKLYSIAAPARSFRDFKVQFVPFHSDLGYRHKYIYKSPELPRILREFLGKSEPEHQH
Summary of the method: as §1

WT-ABHD12 = target: T2, WT-ABHD12 (Homo sapiens, UniProt Q8N2K0); test: LC/MS-based LPS hydrolysis assay, WT-ABHD12 in HEK293T cell lysates; assay type: biochemical
T2 sequence (Q8N2K0 1-398): T1 sequence (Q8N2K0 1-398)
Summary of the method: (§2)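 Recombinant ABHD12 (WT, S246A and K373 mutants) was expressed in HEK293T cells and used as cell lysate. Lysate was preincubated with the test compound (single-point 100 µM, or a dose series; 1 h, 37 °C), then given 17:1 LPS substrate (100 µM, 20 min, 37 °C).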

K678R-PFKM = K678R-PFKM (Homo sapiens, UniProt P08237, K678R); test: F6P phosphorylation assay, K678R-PFKM in HEK293T cell lysates; assay type: biochemical
Chain of K678R-PFKM (P08237 whole entry K678R): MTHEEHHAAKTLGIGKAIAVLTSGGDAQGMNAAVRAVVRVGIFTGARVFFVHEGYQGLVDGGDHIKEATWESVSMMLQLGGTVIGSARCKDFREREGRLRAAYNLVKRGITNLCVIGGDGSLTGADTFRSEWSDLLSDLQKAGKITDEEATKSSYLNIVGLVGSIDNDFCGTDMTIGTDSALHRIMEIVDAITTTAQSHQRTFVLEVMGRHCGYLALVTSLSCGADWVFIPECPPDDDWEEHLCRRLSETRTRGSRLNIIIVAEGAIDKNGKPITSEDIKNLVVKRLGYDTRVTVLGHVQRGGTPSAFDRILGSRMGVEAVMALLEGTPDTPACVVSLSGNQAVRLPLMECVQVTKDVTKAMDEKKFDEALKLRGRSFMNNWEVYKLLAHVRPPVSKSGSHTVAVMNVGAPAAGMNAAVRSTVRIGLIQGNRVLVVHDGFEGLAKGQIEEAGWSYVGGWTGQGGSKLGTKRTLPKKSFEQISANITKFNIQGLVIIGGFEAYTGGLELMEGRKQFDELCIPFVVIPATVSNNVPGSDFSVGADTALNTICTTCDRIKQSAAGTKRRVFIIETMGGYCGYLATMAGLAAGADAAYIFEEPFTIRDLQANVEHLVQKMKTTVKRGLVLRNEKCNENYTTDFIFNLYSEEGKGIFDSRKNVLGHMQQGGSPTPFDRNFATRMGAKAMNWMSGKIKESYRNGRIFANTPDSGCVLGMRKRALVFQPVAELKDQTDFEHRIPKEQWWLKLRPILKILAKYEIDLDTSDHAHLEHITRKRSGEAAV
Summary of the method: (§3)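 Epitope-tagged WT-PFKM or K678R-PFKM was recombinantly expressed in HEK293T cells and used as lysate. Lysate was preincubated with the test compound (single-point 100 µM, or a dose series; 2 h, 37 °C).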

K299R/K413R-IDH2 = K299R/K413R-IDH2 (Homo sapiens, UniProt P48735, K299R/K413R); test: oxidative IDH2 activity, K299R/K413R-IDH2 in HEK293T cell lysates; assay type: biochemical
Chain of K299R/K413R-IDH2 (P48735 40-452 K299R/K413R): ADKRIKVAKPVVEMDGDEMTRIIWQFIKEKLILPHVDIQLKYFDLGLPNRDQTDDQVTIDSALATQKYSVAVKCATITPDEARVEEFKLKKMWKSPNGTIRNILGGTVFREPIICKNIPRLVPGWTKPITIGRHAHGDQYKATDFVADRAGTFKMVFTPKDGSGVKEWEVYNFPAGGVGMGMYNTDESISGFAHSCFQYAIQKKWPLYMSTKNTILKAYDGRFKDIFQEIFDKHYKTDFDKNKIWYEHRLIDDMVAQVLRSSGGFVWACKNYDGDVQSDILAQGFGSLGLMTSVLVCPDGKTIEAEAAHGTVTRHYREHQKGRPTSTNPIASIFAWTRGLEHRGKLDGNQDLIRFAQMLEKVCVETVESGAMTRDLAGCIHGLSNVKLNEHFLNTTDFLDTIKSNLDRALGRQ

K373R-ABHD12 = K373R-ABHD12 (Homo sapiens, UniProt Q8N2K0, K373R); test: LC/MS-based LPS hydrolysis assay, K373R-ABHD12 in HEK293T cell lysates; assay type: biochemical
Chain of K373R-ABHD12 (Q8N2K0 whole entry K373R): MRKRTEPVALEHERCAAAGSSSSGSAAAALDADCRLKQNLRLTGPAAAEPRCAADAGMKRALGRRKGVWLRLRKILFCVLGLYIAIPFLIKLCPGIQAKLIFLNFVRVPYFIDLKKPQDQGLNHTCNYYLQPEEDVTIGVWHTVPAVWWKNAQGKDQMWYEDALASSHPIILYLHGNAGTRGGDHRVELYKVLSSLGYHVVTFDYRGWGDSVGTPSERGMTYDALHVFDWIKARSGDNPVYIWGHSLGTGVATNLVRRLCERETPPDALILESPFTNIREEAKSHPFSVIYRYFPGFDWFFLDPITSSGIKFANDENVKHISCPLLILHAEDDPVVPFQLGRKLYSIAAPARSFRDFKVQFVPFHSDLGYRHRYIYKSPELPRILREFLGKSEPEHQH
Summary of the method: as §2

K413R-IDH2 = K413R-IDH2 (Homo sapiens, UniProt P48735, K413R); test: oxidative IDH2 activity, K413R-IDH2 in HEK293T cell lysates; assay type: biochemical
Chain of K413R-IDH2 (P48735 40-452 K413R): as the sequence (P48735 40-452 K299R/K413R) above, with R260K counted along it
Summary of the method: (§4)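 HEK293T lysates expressed recombinant IDH2: WT, K299 mutants, K413R, or double K299R/K413R. Lysate was preincubated with the test compound (single-point 100 µM, or a dose series; 1 h, 37 °C). α-KG production from D-(+)-threo-isocitrate (1.3 mM, 1 h, 25 °C) was measured.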

WT-IDH2 = WT-IDH2 (Homo sapiens, UniProt P48735); test: oxidative IDH2 activity; assay type: biochemical
Chain of WT-IDH2 (P48735 40-452): as the sequence (P48735 40-452 K299R/K413R) above, with R260K, R374K counted along it
Summary of the method: as §4

ABHD12 [6] = target: T1, ABHD12; test: immunoblot analysis of high-molecular-weight ABHD12 aggregates; settings: recombinant ABHD12, immunoblot
Summary of the method: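 Flag-tagged WT and K373R ABHD12 expressed recombinantly in HEK293T cells; lysates treated with increasing test compound, then labeled with TAMRA-FP. Read-out by in-gel fluorescence plus Western blot, tracking monomeric and high-molecular-weight ABHD12 bands.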

K299R-IDH2 = K299R-IDH2 (Homo sapiens, UniProt P48735, K299R); test: oxidative IDH2 activity, K299R-IDH2 in HEK293T cell lysates; assay type: biochemical
Chain of K299R-IDH2 (P48735 40-452 K299R): as the sequence (P48735 40-452 K299R/K413R) above, with R374K counted along it
Summary of the method: as §4

R140Q-IDH2 = R140Q-IDH2 (Homo sapiens, UniProt P48735, R140Q); test: reductive activity; assay type: biochemical
Chain of R140Q-IDH2 (P48735 40-452 R140Q): as the sequence (P48735 40-452 K299R/K413R) above, with R101Q, R260K, R374K counted along it
Summary of the method: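 Lysates of HEK293T cells expressed recombinant R140Q-IDH2, alone or with K299R or K299R/K413R added. Lysate was preincubated with the test compound (single-point 100 µM, or a dose series; 2 h, 20 °C). 2-HG production from α-KG substrate (0.6 mM, 1 h, 25 °C) was measured.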

WT-PFKM = WT-PFKM (Homo sapiens, UniProt P08237); test: F6P phosphorylation assay, WT-PFKM in HEK293T cell lysates; assay type: biochemical
Chain of WT-PFKM (P08237 whole entry): as the sequence (P08237 whole entry K678R) above, with R678K counted along it
Summary of the method: as §3

IDH2 = IDH2 (Homo sapiens, UniProt P48735); test: immunoblotting analysis of IDH2 homodimerization
Chain of IDH2 (P48735 40-452): as the sequence (P48735 40-452 K299R/K413R) above, with R260K, R374K counted along it
Summary of the method: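 Flag-tagged WT- and R140Q-IDH2, with K299 and K413 mutants, were recombinantly expressed in HEK293T cells. Lysates were treated with the test compound, and IDH2 homodimer formation was read by immunoblot.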

[7] = phenolic core of ubiquinol; cited from earlier work
OCIAD2 = OCIAD2 (Homo sapiens, UniProt Q56VL3); test: TMT18plex lysine ligandability profiling, OCIAD2; assay type: binding; settings: 100 μM, 8 h
Chain of OCIAD2 (Q56VL3 whole entry): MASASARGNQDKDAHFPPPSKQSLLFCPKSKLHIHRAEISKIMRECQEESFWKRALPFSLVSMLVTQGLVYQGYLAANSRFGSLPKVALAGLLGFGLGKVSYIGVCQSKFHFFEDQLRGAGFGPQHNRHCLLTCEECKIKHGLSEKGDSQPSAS
Summary of the method: as §1

Chain of stathmin (STMN1) (P16949 whole entry): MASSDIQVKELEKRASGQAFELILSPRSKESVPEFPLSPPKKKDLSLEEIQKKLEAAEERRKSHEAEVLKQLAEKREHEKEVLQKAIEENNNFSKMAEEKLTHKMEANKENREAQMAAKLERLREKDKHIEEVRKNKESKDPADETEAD

Molecule: O=Cc1ccccc1 [benzaldehyde]
- fold increased half-life / diminished rate compared to salicylaldehyde [3]: 10 fold

Molecule: O=Cc1c(O)cc(O)cc1O [phloroglucinaldehyde]
- fold increased half-life / diminished rate compared to salicylaldehyde [3]: 80 fold

Molecule: COc1c(O)c(C)c(C/C=C(\C)CC/C=C(\C)CC/C=C(\C)CC/C=C(\C)CC/C=C(\C)CC/C=C(\C)CC/C=C(\C)CC/C=C(\C)CC/C=C(\C)CCC=C(C)C)c(O)c1OC [ubiquinol]
- calculated pKa1 [7]: 5.31
- calculated pKa2 [7]: 10.86

Molecule: (+)-euglobal-G2
- ligandability of K128 in STMN1 (stathmin (STMN1)): 67%
- ligandability of K99 in OCIAD2 (OCIAD2; MDA-MB-231 cells): 92%
- ligandability of K99 in OCIAD2 (OCIAD2; MDA-MB-436 cells): 49%
- ligandability of K24 in PHB2 (prohibitin-2 (PHB2)): 26%

Further lines, with some results ahead:

- ligandability of K128 in STMN1 (stathmin (STMN1)): 11%
- ligandability of K24 in PHB2 (prohibitin-2 (PHB2)): 61%
Molecule: CC(C)CC(=O)c1c(O)c(C=O)c2c(c1O)C[C@H]1C[C@H]3C[C@H](C3(C)C)[C@@]1(C)O2 [(−)-euglobal-G2]

- engagement of K76 in CS [1]: exclusively targeted
Molecule: CC(C)CC(=O)c1c(O)c(C=O)c2c(c1O)CC[C@@]1(CC[C@H]3C[C@@H]1C3(C)C)O2 [(−)-euglobal-G3]

- engagement of K246 in ANXA4 (annexin A4 (ANXA4)): exclusively targeted
Molecule: CC(C)CC(=O)c1c(O)c(C=O)c(O)c2c1O[C@@]1(CC2)CC[C@H]2C[C@@H]1C2(C)C [(−)-euglobal-G4]
- competitive blockade of azide probe (−)-11 labeling (MDA-MB-231 cells [2]): blockade of probe (−)-11 labeling for a subset of protein targets in a dose-dependent manner

- pKa (ionization constants): 10.9
Molecule: Cc1c(O)c(C=O)c(O)c(C(=O)CC(C)C)c1O [grandinol]
- fold diminished rate compared to jensenone ([3]; vs jensenone): 30 fold

- pKa (ionization constants): 10.5
- engagement of K35 in TTR (transthyretin (TTR)): selectively engaged
- ligandability of K373 in ABHD12 (ABHD12 [5]): 76%
- IC50 (WT-ABHD12): 32.6 µM
- residual ABHD12 LPS hydrolysis activity (WT-ABHD12; 100 μM, 1 h, 37 °C, 17:1 LPS substrate): 23%
- IC50 (K678R-PFKM): > 100 µM
- IC50 (K299R/K413R-IDH2): > 100 µM
- IC50 (K373R-ABHD12): 45.7 µM
- IC50 (K413R-IDH2): 21.4 µM
- IC50 (WT-IDH2): 20.9 µM
- effect on IDH2 oxidative activity (WT-IDH2; 100 μM, 1 h, 37 °C): complete functional inhibition
- IC50 (K299R-IDH2): 29.8 µM
- IC50 (R140Q-IDH2): 26.2 µM
- effect on reductive activity (2-HG production) (R140Q-IDH2; 100 μM, 2 h, 20 °C): fully abolished the reductive activity
- IC50 (WT-PFKM): 10.8 µM
- inhibitory effect on catalytic activity of PFKM (WT-PFKM; 100 μM, 2 h, 37 °C, among the meroterpenoids assessed): most pronounced inhibitory effects
Molecule: CC(C)CC(=O)c1c(O)c(C=O)c(O)c(C=O)c1O [jensenone]
- levels of monoacylglycerophosphoserine LPS(18:0) (MDA-MB-231 cells [4]): significantly elevated levels
- levels of stearic acid FA(18:0) (MDA-MB-231 cells [4]): concurrent reduction
- oxidative activity following treatment (K299R/K413R-IDH2; double mutant K299R/K413R-IDH2, 100 μM, 1 h, 20 °C): essentially preserved its oxidative activity
- formation of high-molecular-weight ABHD12 aggregates (ABHD12 [6]): marked reduction in the monomeric form of ABHD12 and a concomitant increase in high-molecular-weight ABHD12 aggregates
- IDH2 homodimerization (IDH2): unexpected induction of IDH2 homodimerization

From PMC11000255 (Journal of the American Chemical Society, 2024)
